This is a sample that favours compounds with a hit; in the whole collection about 1.9% have one here.
UHRF1 binding = UHRF1 methylated DNA binding inhibitors, primary screen, counter-screen for MBD2 inhibitor project, biochemical, TR-FRET, human UHRF1, single concentration; inhibition, % at 4.4 µM; hit rate 0.75% among 370,000; UHRF1 binding to methylated oligo; in the data active = inhibition above about 21%;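 note: UHRF1 SRA domain binding a hemimethylated CpG hairpin DNA probe; 0% = median of test compound wells and 100% = reference inhibitor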
TDP2 absorb = human TDP2 enzyme inhibitors, primary screen, biochemical, epi absorbance, recombinant enzyme; Tyrosyl-DNA phosphodiesterase 2 (Homo sapiens), O95551; T5PNP hydrolysis, p-nitrophenol absorbance 415 nm; inhibition, % at 12.8 µM; hit rate 0.34% among 370,000;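 active = inhibition above the mean of all tested compounds plus 3 SD, set per campaign, cut at about 25% in these data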;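 note: 0% = DMSO with enzyme and 100% = buffer with substrate but no TDP2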
Target sequence (O95551 whole entry, looked up): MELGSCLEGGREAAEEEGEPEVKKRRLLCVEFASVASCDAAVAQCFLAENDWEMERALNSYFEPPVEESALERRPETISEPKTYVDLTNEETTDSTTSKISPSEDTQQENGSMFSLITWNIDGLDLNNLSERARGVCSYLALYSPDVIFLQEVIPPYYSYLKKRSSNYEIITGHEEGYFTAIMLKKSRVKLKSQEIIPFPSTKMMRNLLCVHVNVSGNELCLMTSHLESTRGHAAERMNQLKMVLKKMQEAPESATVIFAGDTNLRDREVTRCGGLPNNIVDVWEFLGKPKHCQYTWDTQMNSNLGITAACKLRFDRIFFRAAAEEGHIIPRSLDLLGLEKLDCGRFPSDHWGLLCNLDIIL
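Test system: human TDP2 enzyme; Input: 120 nM TDP2 per well; Buffer or medium: Mg2+-containing Tris-HCl buffer, pH 7.5; Reagent: 5 mM T5PNP; Dosing: 12.8 µM single point, 1% DMSO; Incubation: reaction 2 h, 37 °C; Detection: p-Nitrophenol epi absorbance; Read-out: % inhibition relative to enzyme-containing and enzyme-free wells; Replicates: single well per compound.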
CASP6 VEID inh = human caspase-6 inhibitors, primary screen, biochemical, VEID-R110 fluorescence, single point, set 2; P55212; purified caspase-6, Z-VEID-R110 cleavage fluorescence; inhibition, % at 12.5 µM; hit rate 0.53% among 350,000; AID 686996, 2013;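 active = mean inhibition across replicates at least about 35%, with every replicate also reaching that limit, limit read from the data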;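 note: 0% = median of neutral control wells and 100% = no fluorescence left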
NSD2 HMT inh = NSD2 histone methyltransferase inhibitors, primary screen, biochemical, AlphaScreen, single concentration, set 2. NSD2 peptide methylation, 120 min. Histone-lysine N-methyltransferase NSD2 (Homo sapiens), O96028. inhibition, % at 12.5 µM. hit rate 0.54% among 310,000; in the data active = inhibition above about 50%
LEDGF integ inh = blockers of LEDGF/p75-dependent integrase strand transfer – biochemical, TR-FRET, high throughput, primary screen | TR-FRET IN-LEDGF/p75 DNA integration, Eu/Cy5 | inhibition, % at 3.7 µM | hit rate 0.64% among 370,000;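 active = inhibition above the screen-wide mean plus 3 SD, cut at about 13% in these data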;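 note: signal is the Cy5 over europium emission ratio at 671 and 618 nm; 0% = plate median of compound wells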
MBD2 DNA inh = inhibitors of MBD2 binding to methylated DNA, primary screen, biochemical, TR-FRET, DNA-binding domain, human | hit rate 0.31% among 370,000 | Methyl-CpG-binding domain protein 2 (Homo sapiens), Q9UBB5 | inhibition, % at 4.4 µM | AID 686964, 2013 | MBD2 binding to methylated oligonucleotide; in the data active = inhibition above about 13%
IN multimer up = HIV-1 IN multimer formation enhancers, counter-screen for LEDGF/p75 integration inhibitor project, biochemical, TR-FRET; AID 1053131, 2014; hit rate 17% among 2,000; TR-FRET HIV-1 integrase multimerization; activation, % at 7.7 µM; shares compounds with LEDGF integ inh; in the data active = activation above about 8.9%
TR-FRET interf = TR-FRET optical interference artefacts, confirmation, artefact control for LEDGF/p75-dependent integration inhibitor project, biochemical, HIV-1 IN multimerization; AID 1053135, 2014; inhibition, % at 7.7 µM; 2,000 tested, under 10 active; TR-FRET optical interference counterscreen; shares compounds with LEDGF integ inh;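 active = inhibition above the mean over all tested compounds plus 3 SD, which no compound reached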;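 note: 0% = integrase with antibodies and DMSO and 100% = antibodies without integrase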
IN-LEDGF confirm = inhibitors of HIV-1 IN-LEDGF/p75 DNA integration, confirmation, biochemical, TR-FRET; shares compounds with LEDGF integ inh; TR-FRET LEDGF/p75-dependent HIV-1 integration; inhibition, % at 3.7 µM; hit rate 36% among 2,000; in the data active = inhibition above about 14%
Starred values were filed as active, the others as inactive; x = not tested or not shown.

SMILES	UHRF1 binding	TDP2 absorb	CASP6 VEID inh	NSD2 HMT inh	LEDGF integ inh	MBD2 DNA inh	IN multimer up	TR-FRET interf	IN-LEDGF confirm
Cc1ccc(N=Cc2cc3c(cc2O)OC(N)=C(C#N)C3c2ccccc2)cc1 (configuration not stated)	-1	-1	9	-1	30*	-2	4	-18	15*
C/C=C/c1cnc2c(c1)C(=O)N([C@@H](C)CO)C[C@@H](C)[C@@H](CN(C)Cc1cncnc1)O2	x	x	-1	x	x	x	x	x	x
NCC1C2CCC(O2)C1CO (configuration not stated)	-2	-1	2	0	56*	4	0	0	-2
COc1ccc2oc(=O)cc(-c3cc4cccc(OC)c4o3)c2c1	0	12	-1	-2	1	-1	x	x	x
Cc1noc(C)c1NC(=O)N(C)C[C@@H]1Oc2c(NC(=O)Nc3ccc4c(c3)OCO4)cccc2C(=O)N([C@@H](C)CO)C[C@@H]1C	x	x	0	x	x	x	x	x	x
Cc1ccc(NC2c3ncccc3C(=O)N2Cc2ccco2)c(C)c1 (configuration not stated)	12	17	15	1	20*	2	0	-2	6
COc1cccc(CNC(=O)CN(C)S(=O)(=O)c2ccc3c(c2)CC(C)N3C(C)=O)c1 (configuration not stated)	-3	11	-9	-3	1	-3	x	x	x
Cc1cc(/C=C2\SC(=S)NC2=O)c(C)[nH]1	4	4	x	26	34*	0	12*	-43	10
COC(=O)c1ccc(CN2C(=O)NC(CC(C)C)C2=O)cc1 (configuration not stated)	25*	10	-3	-1	61*	1	-1	5	-4
O=C([C@H]1[C@H](CO)[C@H]2Cn3c(cccc3=O)[C@@H]1N2CC1CCCC1)N1CCc2ccccc2C1	x	x	1	x	x	x	x	x	x
C[C@H]1CN([C@@H](C)CO)C(=O)c2cc(C#CCN(C)C)cnc2O[C@H]1CN(C)C(=O)CN1CCOCC1	x	x	-1	x	x	x	x	x	x
CC(=O)N1CCC(N2CCN(c3ccccc3F)CC2)CC1	6	5	x	3	40*	4	1	-5	-3
C[C@@H]1CN([C@H](C)CO)C(=O)c2cccc(NC(=O)c3ccncc3)c2O[C@@H]1CN(C)C(=O)Nc1ccc(C(F)(F)F)cc1	x	x	3	x	x	x	x	x	x
COc1cccc(NC(=O)N2CC(=O)N3[C@H](CO)[C@@H](c4ccc(Br)cc4)[C@@H]3C2)c1	x	x	0	x	x	x	x	x	x
Oc1ccc(/C=N/NC(=S)Nc2cccnc2)cc1O	-2	-8	13	75*	21*	-9	18*	-66	34*
O=[N+]([O-])c1cc2ccccc2c(O)c1O	-5	9	41*	46	18*	-16	4	-20	30*
C/C=C/c1cnc2c(c1)C(=O)N([C@H](C)CO)C[C@@H](C)[C@@H](CN(C)S(=O)(=O)c1cn(C)cn1)O2	x	x	-1	x	x	x	x	x	x
O=C1CN(S(=O)(=O)c2cccc(F)c2)C[C@H]2[C@@H](c3ccc(C4=CCCC4)cc3)[C@H](CO)N12	x	x	2	x	x	x	x	x	x
COc1ccc2c3c(n(C)c2c1)[C@@H](CO)N(C(=O)Nc1ccccc1F)CC31CN(C(=O)c2ccccc2)C1	x	x	-1	x	x	x	x	x	x
Cc1ccccc1N=Cc1cc2c(cc1O)OC(N)=C(C#N)C2c1ccccc1 (configuration not stated)	-3	7	12	-1	19*	2	2	-10	35*

High-throughput results from PubChem BioAssay.
